How the values were obtained:
HA-tagged hGnRHR [1] = target: T1, HA-tagged hGnRHR (Homo sapiens, UniProt P30968); experiment: Whole cell expression of HA-hGnRHR; type: cell-based; details: HeLa; 18 h, 10^−7 M; not shown
T1 sequence (P30968 1-328): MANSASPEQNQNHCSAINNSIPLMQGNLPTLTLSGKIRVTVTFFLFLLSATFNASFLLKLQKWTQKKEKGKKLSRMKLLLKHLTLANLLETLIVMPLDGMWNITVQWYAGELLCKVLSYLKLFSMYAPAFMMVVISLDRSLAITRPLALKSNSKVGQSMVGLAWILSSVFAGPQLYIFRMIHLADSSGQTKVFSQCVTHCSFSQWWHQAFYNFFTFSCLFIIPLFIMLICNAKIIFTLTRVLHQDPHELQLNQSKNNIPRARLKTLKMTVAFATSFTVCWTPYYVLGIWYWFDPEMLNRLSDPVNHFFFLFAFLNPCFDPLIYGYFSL

[2] = tested on: GnRHR point mutants that cause hypogonadotropic hypogonadism; details: cited from earlier work
wild-type GnRHR = details: cited from earlier work
HA-tagged XGnRHR [3] = experiment: Cell surface expression of HA-XGnRHR; type: cell-based, Xenopus laevis; details: HeLa
HA-tagged h.XGnRHR [4] = experiment: Whole cell expression of HA-h.XGnRHR; type: cell-based, human/Xenopus laevis; details: HeLa; 18 h, 10^−7 M; not shown
HA-tagged h.XGnRHR [5] = experiment: Internalization of anti-HA preloaded receptor; type: cell-based, human/Xenopus laevis; details: HeLa, 60 min, 37°C; for block of GnRH-stimulated internalization: antagonist 10^−7 M with GnRH 10^−9 M
A261K.hGnRHR = experiment: Cell surface expression of A261K.hGnRHR; type: cell-based, human; details: HeLa; 18 h, 10^−7 M IN3
HA-tagged mGnRHR [6] = target: T2, HA-tagged mGnRHR (Mus musculus, UniProt Q01776); experiment: Internalization of anti-HA preloaded receptor; type: cell-based; details: HeLa, 60 min, 37°C; for block of GnRH-stimulated internalization: antagonist 10^−7 M with GnRH 10^−9 M
T2 sequence (Q01776 1-327): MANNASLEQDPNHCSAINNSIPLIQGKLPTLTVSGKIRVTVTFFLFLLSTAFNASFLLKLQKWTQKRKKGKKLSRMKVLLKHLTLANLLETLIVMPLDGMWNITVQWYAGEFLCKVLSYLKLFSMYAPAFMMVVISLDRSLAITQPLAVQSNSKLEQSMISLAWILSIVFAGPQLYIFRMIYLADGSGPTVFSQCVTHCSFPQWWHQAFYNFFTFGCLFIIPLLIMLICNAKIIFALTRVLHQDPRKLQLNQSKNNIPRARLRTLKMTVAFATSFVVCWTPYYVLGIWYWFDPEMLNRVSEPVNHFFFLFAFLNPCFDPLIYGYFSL

HA-tagged hGnRHR [7] = target: T1, HA-tagged hGnRHR; experiment: Cell surface expression / PCSE of HA-hGnRHR after 18 h ligand exposure; type: cell-based; details: HeLa
A261K.h.XGnRHR = experiment: Cell surface expression of A261K.h.XGnRHR; type: cell-based, human/Xenopus laevis; details: HeLa; 18 h, 10^−7 M IN3
[8] = target: T3, HA-tagged h.XGnRHR (hGnRHR with added XGnRHR COOH tail) (Homo sapiens, UniProt P30968); experiment: Cell surface expression / PCSE of HA-h.XGnRHR after 18 h ligand exposure; type: cell-based, human/Xenopus laevis; details: HeLa
T3 sequence (P30968 1-328): T1 sequence (P30968 1-328)

HA-tagged XGnRHR [9] = experiment: Trafficking, anti-HA loading with agonist present; type: cell-based, Xenopus laevis; details: HeLa; 10^−7 M GnRH II with anti-HA, 0–60 min, 37°C
HA-tagged h.XGnRHR [10] = experiment: Trafficking, anti-HA loading with agonist present; type: cell-based, human/Xenopus laevis; details: HeLa; 10^−7 M GnRH with anti-HA, 0–60 min, 37°C
HA-A261K-h.XGnRHR = experiment: Trafficking, anti-HA loading with agonist present; type: cell-based, human/Xenopus laevis; details: HeLa; 10^−7 M GnRH with anti-HA, 0–60 min, 37°C
HA-A261K h.XGnRHR = experiment: Internalization of anti-HA preloaded receptor; type: cell-based, human/Xenopus laevis; details: HeLa, 60 min, 37°C
Method in brief: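 HeLa cells transduced day after plating with adenovirus (1–3 pfu/nl, 6 h) carrying exofacially HA-tagged, G protein-uncoupled receptor; assayed next day. Surface receptors prelabelled 60 min with mouse anti-HA (1:200) in DMEM/2% BSA at ~21°C, washed, then treated at 37°C. Cells were fixed, permeabilized, given Alexa 488 secondary plus DAPI, and stained inclusions quantified by automated ×10 imaging. Data are 3–4 wells.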

HA-tagged mGnRHR [11] = target: T2, HA-tagged mGnRHR; experiment: Cell surface expression of HA-mGnRHR; type: cell-based; details: HeLa, 10^−7 M GnRH, 37°C
[12] = 10^−7 M IN3, fluorescence immunohistochemistry, automated imaging

Cc1cc(C)cc(-c2[nH]c3ccc(C(C)(C)C(=O)N4CC5CCC4CC5)cc3c2[C@H](C)CNCCc2ccncc2)c1 [IN3, (2S)-2-[5-[2-(2-azabicyclo[2.2.2]oct-2-yl)-1,1-dimethy-2-oxoethyl]-2-(3,5-dimethylphenyl)-1H-indol-3-yl]-N-(2-pyridin-4-ylethyl)propan-1-amine]
whole cell expression (effect of ligand) (HA-tagged hGnRHR [1]): no measurable effect
rescue of signaling [2]: “rescues” signaling via most of these mutants
signaling via wild-type GnRHR (wild-type GnRHR): increases signaling
cell surface expression after preincubation (effect of IN3) (HA-tagged XGnRHR [3]; 18 h preincubation, 10^−7 M IN3, not shown): did not alter expression
whole cell expression (effect of ligand) (HA-tagged h.XGnRHR [4]): no measurable effect
block of GnRH-stimulated internalization (HA-tagged h.XGnRHR [5]): blocked
effect of IN3 on cell surface expression (A261K.hGnRHR): pronounced increase
block of GnRH-stimulated internalization (HA-tagged mGnRHR [6]): blocked
cell surface expression (effect of ligand) (HA-tagged hGnRHR [7]; [12]): greatly increased
PCSE (proportional cell surface expression) (HA-tagged hGnRHR [7]; 10^−7 M, increased from 1.6% (control), n = 3 experiments): 11%
PCSE increase (HA-tagged hGnRHR [7]; 10^−7 M, vs control, 'almost 7-fold'): ~7 fold
effect of IN3 on cell surface expression (A261K.h.XGnRHR): pronounced increase
cell surface expression (effect of ligand) [8, 12]: greatly increased
PCSE (proportional cell surface expression) ([8]; 10^−7 M, increased from 6.3% (control), n = 3 experiments): 17.6%

(His^5, Trp^7, Tyr^8)GnRH [GnRH II]
time to maximal effect on cell surface expression (HA-tagged XGnRHR [3]; 10^−7 M GnRH II, 37°C): 120 min
time to significant reduction in cell surface expression (HA-tagged XGnRHR [3]; 10^−7 M GnRH II, 37°C): 10 min
reduction in cell surface expression (HA-tagged XGnRHR [3]; 10^−7 M GnRH II, 37°C, data with and without IN3 pretreatment pooled): rapid reduction
inclusion count (effect of agonist) (HA-tagged XGnRHR [9]): increased

cetrorelix
block of GnRH-stimulated internalization (HA-tagged h.XGnRHR [5]): blocked
internalization (effect of peptide antagonist alone) (HA-tagged h.XGnRHR [5]; cetrorelix 10^−7 M): not increased by a peptide antagonist
block of GnRH-stimulated internalization (HA-tagged mGnRHR [6]): blocked
internalization (effect of peptide antagonist alone) (HA-tagged mGnRHR [6]; cetrorelix 10^−7 M): not increased by a peptide antagonist

gonadotropin-releasing hormone [GnRH]
inclusion count (effect of agonist) (HA-tagged h.XGnRHR [10]): increased
receptor distribution (effect of GnRH) (HA-A261K-h.XGnRHR): no measurable effect
internalization (effect of 10^−9 M GnRH) (HA-tagged h.XGnRHR [5]; 10^−9 M GnRH): increased
internalization (effect of 10^−9 M GnRH) (HA-A261K h.XGnRHR): did not increase internalization
reduction in cell surface expression, IN3-pretreated cells (HA-tagged mGnRHR [11]; after 18 h 10^−7 M IN3): pronounced reduction
reduction in cell surface expression (HA-tagged mGnRHR [11]; no IN3 pretreatment): reduced expression
internalization (effect of 10^−9 M GnRH) (HA-tagged mGnRHR [6]; 10^−9 M GnRH): increased

Source: PMC2740399 (American Journal of Physiology - Cell Physiology, 2009)
